Laboratory results: ChEMBL document CHEMBL2163192, “N,N-Dimethyl-[9-(arylsulfonyl)-2,3,4,9-tetrahydro-1H-carbazol-3-yl]amines as novel, potent and selective 5-HT₆ receptor antagonists” (Bioorg Med Chem Lett, 2012)
One block for each molecule: values may come before it.

How the values were obtained:
[1] = target: T1, 5-hydroxytryptamine receptor 6 (Homo sapiens, UniProt P50406); assay: Displacement of [3H]LSD from human cloned 5-HT6 receptor expressed in HEK293 cells; assay type: cell-based
[2] = target: Sodium-dependent serotonin transporter (Homo sapiens) (UniProt P31645); assay: Inhibition of SERT at 1 uM
Summary of the method: (§1)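 In-house selectivity panel of related receptors and transporters; each compound tested at 1 μM and 10 μM; percent inhibition determined in duplicate and the mean of the two reported.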

[3] = target: T2, Alpha-1B adrenergic receptor (Homo sapiens) (UniProt P35368); assay: Inhibition of alpha1B adrenergic receptor at 1 uM; summary of the method: as §1
T2 sequence (whole entry): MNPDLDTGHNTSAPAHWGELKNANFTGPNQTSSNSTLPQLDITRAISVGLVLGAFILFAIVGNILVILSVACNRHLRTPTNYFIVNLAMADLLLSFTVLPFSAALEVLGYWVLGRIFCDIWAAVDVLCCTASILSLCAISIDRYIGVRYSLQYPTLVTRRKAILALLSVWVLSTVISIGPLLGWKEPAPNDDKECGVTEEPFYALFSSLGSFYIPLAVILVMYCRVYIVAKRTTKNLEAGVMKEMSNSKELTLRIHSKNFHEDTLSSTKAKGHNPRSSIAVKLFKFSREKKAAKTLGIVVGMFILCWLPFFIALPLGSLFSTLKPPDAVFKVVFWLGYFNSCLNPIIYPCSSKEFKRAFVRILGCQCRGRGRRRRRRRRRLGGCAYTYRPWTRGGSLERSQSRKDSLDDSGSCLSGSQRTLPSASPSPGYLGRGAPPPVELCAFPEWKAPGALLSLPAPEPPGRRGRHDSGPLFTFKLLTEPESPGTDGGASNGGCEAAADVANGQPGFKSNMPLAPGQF

[4] = target: T2, Alpha-1B adrenergic receptor (Homo sapiens); assay: Inhibition of alpha1B adrenergic receptor at 10 uM; summary of the method: as §1
[5] = target: T3, 5-hydroxytryptamine receptor 1A (Homo sapiens) (UniProt P08908); assay: Inhibition of 5-HT1A receptor at 1 uM; summary of the method: as §1
T3 sequence (whole entry): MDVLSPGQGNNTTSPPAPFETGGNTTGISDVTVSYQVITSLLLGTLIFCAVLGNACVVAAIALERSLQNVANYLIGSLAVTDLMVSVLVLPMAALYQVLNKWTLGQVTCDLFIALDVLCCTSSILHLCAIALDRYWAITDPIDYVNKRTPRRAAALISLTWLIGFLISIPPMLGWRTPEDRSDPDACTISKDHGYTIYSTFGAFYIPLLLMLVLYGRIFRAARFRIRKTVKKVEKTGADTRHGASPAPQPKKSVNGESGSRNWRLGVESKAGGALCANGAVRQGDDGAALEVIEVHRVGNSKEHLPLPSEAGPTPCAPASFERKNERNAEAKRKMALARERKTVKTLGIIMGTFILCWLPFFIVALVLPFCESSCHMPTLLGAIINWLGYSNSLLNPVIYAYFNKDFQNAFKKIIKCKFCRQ

[6] = target: T3, 5-hydroxytryptamine receptor 1A (Homo sapiens); assay: Inhibition of 5-HT1A receptor at 10 uM; summary of the method: as §1
[7] = target: 5-hydroxytryptamine receptor 2A (Homo sapiens) (UniProt P28223); assay: Inhibition of 5-HT2A receptor at 1 uM; summary of the method: as §1
[8] = target: 5-hydroxytryptamine receptor 2A (Homo sapiens) (UniProt P28223); assay: Inhibition of 5-HT2A receptor at 10 uM; summary of the method: as §1
[9] = target: D(2) dopamine receptor (Homo sapiens) (UniProt P14416); assay: Inhibition of dopamine D2 receptor at 1 uM; summary of the method: as §1
[10] = target: D(2) dopamine receptor (Homo sapiens) (UniProt P14416); assay: Inhibition of dopamine D2 receptor at 10 uM; summary of the method: as §1
[11] = target: Sodium-dependent dopamine transporter (Homo sapiens) (UniProt Q01959); assay: Inhibition of DAT at 1 uM; summary of the method: as §1
[12] = target: Sodium-dependent dopamine transporter (Homo sapiens) (UniProt Q01959); assay: Inhibition of DAT at 10 uM; summary of the method: as §1
[13] = target: Histamine H3 receptor (Homo sapiens) (UniProt Q9Y5N1); assay: Inhibition of histamine H3 receptor at 1 uM; summary of the method: as §1
[14] = target: Histamine H3 receptor (Homo sapiens) (UniProt Q9Y5N1); assay: Inhibition of histamine H3 receptor at 10 uM; summary of the method: as §1
[15] = target: Histamine H4 receptor (Homo sapiens) (UniProt Q9H3N8); assay: Inhibition of histamine H4 receptor at 1 uM; summary of the method: as §1
[16] = target: Histamine H4 receptor (Homo sapiens) (UniProt Q9H3N8); assay: Inhibition of histamine H4 receptor at 10 uM; summary of the method: as §1
[17] = target: Sodium-dependent serotonin transporter (Homo sapiens) (UniProt P31645); assay: Inhibition of SERT at 10 uM; summary of the method: as §1
[18] = target: T1, 5-hydroxytryptamine receptor 6; assay: Antagonist activity at human recombinant 5-HT6 receptor expressed in CHO cells assessed as inhibition of 5-HT-stimulated cAMP accumulation after 4 hrs by luciferase reporter gene assay; assay type: functional, cell-based
Summary of the method: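 Cell-based, non-radioactive reporter gene assay measuring antagonism of 5-HT-stimulated cAMP formation at human 5-HT6 receptor; IC50 and Kb values determined in duplicate.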

CYP2C19 = CYP2C19 (Homo sapiens, UniProt P33261); assay: Inhibition of human CYP2C19 at 3 uM; assay type: ADME
Summary of the method: (§2)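 Isoform-selective inhibition assays using heterologously expressed human CYP enzymes; compounds tested at 3 μM; percent inhibition reported.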

CYP2D6 = CYP2D6 (Homo sapiens, UniProt P10635); assay: Inhibition of human CYP2D6 at 3 uM; assay type: ADME; summary of the method: as §2
CYP3A4 = CYP3A4 (Homo sapiens, UniProt P08684); assay: Inhibition of human CYP3A4 at 3 uM; assay type: ADME; summary of the method: as §2
[19] = target: T1, 5-hydroxytryptamine receptor 6; assay: Binding affinity to human 5-HT6 receptor
Summary of the method: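 Radioligand binding assay at human 5-HT6 receptor; Ki values determined in triplicate.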

[20] = Drug metabolism in human liver microsomes; assay type: ADME, Microsome; conditions: read-out: Drug metabolism
[21] = Drug metabolism in rat liver microsomes; assay type: ADME, Microsome; conditions: read-out: Drug metabolism

Sodium-dependent serotonin transporter (Homo sapiens), sequence (P31645 whole entry, looked up): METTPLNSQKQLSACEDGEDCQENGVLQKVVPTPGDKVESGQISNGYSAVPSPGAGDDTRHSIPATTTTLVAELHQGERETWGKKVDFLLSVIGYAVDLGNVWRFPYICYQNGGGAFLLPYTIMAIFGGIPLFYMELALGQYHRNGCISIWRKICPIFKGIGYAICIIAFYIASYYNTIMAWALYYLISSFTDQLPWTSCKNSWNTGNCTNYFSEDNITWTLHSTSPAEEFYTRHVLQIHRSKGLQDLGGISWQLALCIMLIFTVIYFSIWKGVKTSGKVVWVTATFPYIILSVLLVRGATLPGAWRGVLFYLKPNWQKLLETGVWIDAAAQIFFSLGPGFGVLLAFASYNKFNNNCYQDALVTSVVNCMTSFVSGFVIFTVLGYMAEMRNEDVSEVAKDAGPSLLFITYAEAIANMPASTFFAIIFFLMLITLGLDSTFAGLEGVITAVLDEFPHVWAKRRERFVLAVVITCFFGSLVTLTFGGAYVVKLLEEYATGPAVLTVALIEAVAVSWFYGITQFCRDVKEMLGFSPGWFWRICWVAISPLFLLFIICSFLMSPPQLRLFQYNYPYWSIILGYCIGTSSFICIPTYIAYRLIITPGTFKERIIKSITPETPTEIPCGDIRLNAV
T1 sequence (P50406 whole entry): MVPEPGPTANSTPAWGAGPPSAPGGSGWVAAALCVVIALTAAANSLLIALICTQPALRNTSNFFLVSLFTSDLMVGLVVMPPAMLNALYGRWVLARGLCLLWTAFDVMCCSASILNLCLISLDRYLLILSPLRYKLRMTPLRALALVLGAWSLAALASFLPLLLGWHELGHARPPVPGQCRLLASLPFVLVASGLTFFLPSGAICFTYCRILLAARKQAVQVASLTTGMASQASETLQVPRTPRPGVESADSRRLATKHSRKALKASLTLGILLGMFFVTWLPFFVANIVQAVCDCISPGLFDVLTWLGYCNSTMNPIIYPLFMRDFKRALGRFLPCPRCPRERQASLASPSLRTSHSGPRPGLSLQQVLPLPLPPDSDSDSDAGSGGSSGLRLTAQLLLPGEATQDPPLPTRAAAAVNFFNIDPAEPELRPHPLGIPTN
5-hydroxytryptamine receptor 2A (Homo sapiens), sequence (P28223 whole entry): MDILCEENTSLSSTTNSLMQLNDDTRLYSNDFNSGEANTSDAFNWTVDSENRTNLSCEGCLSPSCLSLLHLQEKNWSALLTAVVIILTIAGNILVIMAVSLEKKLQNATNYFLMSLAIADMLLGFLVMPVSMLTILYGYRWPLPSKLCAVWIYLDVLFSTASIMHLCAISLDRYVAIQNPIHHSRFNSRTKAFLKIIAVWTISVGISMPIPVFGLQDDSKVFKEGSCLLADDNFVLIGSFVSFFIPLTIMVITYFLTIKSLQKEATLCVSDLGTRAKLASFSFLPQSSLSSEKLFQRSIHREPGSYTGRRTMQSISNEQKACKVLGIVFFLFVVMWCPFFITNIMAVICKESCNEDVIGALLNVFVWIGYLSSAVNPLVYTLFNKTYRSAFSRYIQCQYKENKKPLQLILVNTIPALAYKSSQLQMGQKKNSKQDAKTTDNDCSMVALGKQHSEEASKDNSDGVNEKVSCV
D(2) dopamine receptor (Homo sapiens), sequence (P14416 whole entry): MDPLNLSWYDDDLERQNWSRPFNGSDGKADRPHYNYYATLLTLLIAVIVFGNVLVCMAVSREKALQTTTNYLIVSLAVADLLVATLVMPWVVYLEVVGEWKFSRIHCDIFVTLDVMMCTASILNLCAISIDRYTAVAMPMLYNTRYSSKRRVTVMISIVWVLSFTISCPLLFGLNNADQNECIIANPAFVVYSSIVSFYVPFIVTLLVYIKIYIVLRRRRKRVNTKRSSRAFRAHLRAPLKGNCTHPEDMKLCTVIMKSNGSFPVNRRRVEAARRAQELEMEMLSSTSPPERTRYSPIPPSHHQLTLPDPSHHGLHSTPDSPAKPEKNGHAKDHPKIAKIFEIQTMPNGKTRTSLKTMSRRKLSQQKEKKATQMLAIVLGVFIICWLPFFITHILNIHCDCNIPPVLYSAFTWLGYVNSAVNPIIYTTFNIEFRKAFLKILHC
Sodium-dependent dopamine transporter (Homo sapiens), sequence (Q01959 whole entry): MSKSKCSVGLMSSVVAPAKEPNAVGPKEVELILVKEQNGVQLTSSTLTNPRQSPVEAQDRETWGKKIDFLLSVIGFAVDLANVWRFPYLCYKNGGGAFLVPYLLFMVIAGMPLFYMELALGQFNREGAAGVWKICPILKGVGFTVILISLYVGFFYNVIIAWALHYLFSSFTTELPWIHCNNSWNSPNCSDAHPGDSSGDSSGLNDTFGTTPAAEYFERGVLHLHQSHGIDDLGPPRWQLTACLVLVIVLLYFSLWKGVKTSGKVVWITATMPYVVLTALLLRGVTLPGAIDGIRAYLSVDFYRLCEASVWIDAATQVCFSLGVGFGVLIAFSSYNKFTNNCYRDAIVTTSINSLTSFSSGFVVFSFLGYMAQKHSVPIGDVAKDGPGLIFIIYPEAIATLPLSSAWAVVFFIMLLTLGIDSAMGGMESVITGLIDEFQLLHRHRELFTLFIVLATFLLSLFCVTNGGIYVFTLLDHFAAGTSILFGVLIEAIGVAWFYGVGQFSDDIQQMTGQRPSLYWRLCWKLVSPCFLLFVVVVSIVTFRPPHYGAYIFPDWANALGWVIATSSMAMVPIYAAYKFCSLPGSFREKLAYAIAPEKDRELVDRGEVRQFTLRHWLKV
Histamine H3 receptor (Homo sapiens), sequence (Q9Y5N1 whole entry): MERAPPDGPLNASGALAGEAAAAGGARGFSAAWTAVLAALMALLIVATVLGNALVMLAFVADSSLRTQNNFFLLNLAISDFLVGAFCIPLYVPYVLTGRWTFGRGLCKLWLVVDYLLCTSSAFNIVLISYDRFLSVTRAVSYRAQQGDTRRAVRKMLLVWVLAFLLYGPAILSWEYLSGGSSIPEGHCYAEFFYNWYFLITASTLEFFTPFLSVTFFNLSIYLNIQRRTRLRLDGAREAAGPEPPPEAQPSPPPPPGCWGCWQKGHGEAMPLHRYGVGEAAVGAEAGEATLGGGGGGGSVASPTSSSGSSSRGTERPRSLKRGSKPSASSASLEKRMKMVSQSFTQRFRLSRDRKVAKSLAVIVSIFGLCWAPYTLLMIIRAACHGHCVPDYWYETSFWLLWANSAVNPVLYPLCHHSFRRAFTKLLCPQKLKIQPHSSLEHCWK
CYP2D6, sequence (P10635 whole entry): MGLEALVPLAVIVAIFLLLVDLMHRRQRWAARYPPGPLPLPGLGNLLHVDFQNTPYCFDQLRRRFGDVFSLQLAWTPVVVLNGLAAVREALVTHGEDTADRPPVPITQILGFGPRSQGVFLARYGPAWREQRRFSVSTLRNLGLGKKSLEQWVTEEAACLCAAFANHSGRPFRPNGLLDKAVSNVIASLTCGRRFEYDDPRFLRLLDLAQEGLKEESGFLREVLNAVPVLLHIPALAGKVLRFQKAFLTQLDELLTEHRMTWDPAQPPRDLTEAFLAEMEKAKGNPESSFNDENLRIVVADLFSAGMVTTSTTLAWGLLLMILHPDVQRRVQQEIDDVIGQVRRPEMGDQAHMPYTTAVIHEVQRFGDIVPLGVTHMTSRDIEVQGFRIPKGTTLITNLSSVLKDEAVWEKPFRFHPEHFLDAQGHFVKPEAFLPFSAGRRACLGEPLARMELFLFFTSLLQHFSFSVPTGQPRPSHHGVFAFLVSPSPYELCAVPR
CYP2C19, sequence (P33261 whole entry, canonical isoform): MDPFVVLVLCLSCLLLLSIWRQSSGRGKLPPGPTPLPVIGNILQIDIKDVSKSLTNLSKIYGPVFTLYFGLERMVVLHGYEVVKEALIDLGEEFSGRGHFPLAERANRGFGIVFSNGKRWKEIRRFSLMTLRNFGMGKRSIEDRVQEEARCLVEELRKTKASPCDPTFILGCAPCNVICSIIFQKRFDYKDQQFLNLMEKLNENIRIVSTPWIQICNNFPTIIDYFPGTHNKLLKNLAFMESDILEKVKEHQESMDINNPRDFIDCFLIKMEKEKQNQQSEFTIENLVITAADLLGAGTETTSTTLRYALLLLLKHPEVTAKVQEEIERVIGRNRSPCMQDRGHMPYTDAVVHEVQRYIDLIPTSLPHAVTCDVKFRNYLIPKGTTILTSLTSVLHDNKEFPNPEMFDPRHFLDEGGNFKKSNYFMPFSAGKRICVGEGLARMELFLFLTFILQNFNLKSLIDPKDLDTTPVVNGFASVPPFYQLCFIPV
CYP3A4, sequence (P08684 whole entry): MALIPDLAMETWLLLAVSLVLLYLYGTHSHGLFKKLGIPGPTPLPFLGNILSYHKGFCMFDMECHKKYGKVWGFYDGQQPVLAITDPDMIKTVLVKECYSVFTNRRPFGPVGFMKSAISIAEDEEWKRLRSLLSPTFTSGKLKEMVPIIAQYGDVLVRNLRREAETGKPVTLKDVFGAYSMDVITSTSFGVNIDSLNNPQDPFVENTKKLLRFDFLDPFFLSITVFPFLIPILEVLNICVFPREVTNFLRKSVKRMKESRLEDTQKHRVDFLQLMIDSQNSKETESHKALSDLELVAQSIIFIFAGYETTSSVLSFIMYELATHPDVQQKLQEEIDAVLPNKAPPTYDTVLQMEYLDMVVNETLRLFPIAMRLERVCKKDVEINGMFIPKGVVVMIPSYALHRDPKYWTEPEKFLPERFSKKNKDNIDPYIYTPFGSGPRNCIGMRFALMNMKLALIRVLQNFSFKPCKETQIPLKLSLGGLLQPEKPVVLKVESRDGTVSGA

- Ki [1]: 41.1 nM
SMILES: CN(C)C1CCc2c(c3cc(Cl)ccc3n2S(=O)(=O)c2ccc(Br)cc2)C1 (racemic)

- Ki [1]: 5.02 nM
SMILES: CN(C)C1CCc2c(c3cc(F)ccc3n2S(=O)(=O)c2ccccc2Br)C1 (racemic)

- Ki [1]: 4.21 nM
- inhibition [2]: 2.69%
- inhibition [3]: 4.24%
- inhibition [4]: 7.92%
- inhibition [5]: 29.9%
- inhibition [6]: 50.3%
- inhibition [7]: 7.37%
- inhibition [8]: 35.2%
- inhibition [9]: 15.3%
- inhibition [10]: 32.1%
- inhibition [11]: 0%
- inhibition [12]: 7.21%
- inhibition [13]: 11%
- inhibition [14]: 39.9%
- inhibition [15]: 4.9%
- inhibition [16]: 10.3%
- inhibition [17]: 1.49%
SMILES: CN(C)C1CCc2c(c3ccccc3n2S(=O)(=O)c2cccc(Cl)c2)C1 (racemic)

- Ki [1]: 1.83 nM
- IC50 [18]: 2060 nM
- Kb [18]: 21.5 nM
- inhibition [2]: 0%
- inhibition [3]: 4.22%
- inhibition [4]: 16.2%
- inhibition [5]: 22.3%
- inhibition [6]: 43.9%
- inhibition [7]: 15.2%
- inhibition [8]: 51.4%
- inhibition [9]: 16.4%
- inhibition [10]: 67.4%
- inhibition [11]: 0%
- inhibition [12]: 7.7%
- inhibition [13]: 23.4%
- inhibition [14]: 24.8%
- inhibition [15]: 0%
- inhibition [16]: 3.85%
- inhibition at 3 µM (CYP2C19): 50%
- inhibition at 3 µM (CYP2D6): 50%
- inhibition at 3 µM (CYP3A4): 10%
- inhibition [17]: 2.77%
SMILES: CN(C)C1CCc2c(c3cc(Br)ccc3n2S(=O)(=O)c2ccccc2)C1 (racemic)

- Ki [1]: 7.95 nM
SMILES: CN(C)C1CCc2c(c3cc(F)cc(F)c3n2S(=O)(=O)c2ccccc2)C1 (racemic)

- Ki [1]: 8.13 nM
SMILES: CN(C)C1CCc2c(c3cc(Cl)ccc3n2S(=O)(=O)c2ccccc2Br)C1 (racemic)

- Ki [1]: 3.71 nM
SMILES: COc1ccc2c(c1)c1c(n2S(=O)(=O)c2cccc(C(F)(F)F)c2)CCC(N(C)C)C1 (racemic)

- Ki [1]: 1.92 nM
- IC50 [18]: 1950 nM
- Kb [18]: 20.4 nM
- inhibition [2]: 9.14%
- inhibition [3]: 5.26%
- inhibition [4]: 8.72%
- inhibition [5]: 44.5%
- inhibition [6]: 57.5%
- inhibition [7]: 5.6%
- inhibition [8]: 19.6%
- inhibition [9]: 16.3%
- inhibition [10]: 60.4%
- inhibition [11]: 18.4%
- inhibition [12]: 24.8%
- inhibition [13]: 26.8%
- inhibition [14]: 49.1%
- inhibition [15]: 4.14%
- inhibition [16]: 18%
- inhibition at 3 µM (CYP2C19): 50%
- inhibition at 3 µM (CYP2D6): 50%
- inhibition at 3 µM (CYP3A4): 10%
- metabolised [20]: 17%
- metabolised [21]: 72%
- inhibition [17]: 20.7%
SMILES: CN(C)C1CCc2c(c3ccccc3n2S(=O)(=O)c2cccc(C(F)(F)F)c2)C1 (racemic)

- Ki [1]: 5.01 nM
SMILES: CN(C)C1CCc2c(c3cc(F)ccc3n2S(=O)(=O)c2cccc(Cl)c2)C1 (racemic)

- Ki [1]: 4.68 nM
SMILES: COc1ccc2c(c1)c1c(n2S(=O)(=O)c2ccccc2Cl)CCC(N(C)C)C1 (racemic)

- Ki [1]: 12.2 nM
SMILES: CN(C)C1CCc2c(c3cc(Cl)ccc3n2S(=O)(=O)c2cccc(C(F)(F)F)c2)C1 (racemic)

- Ki [1]: 2.68 nM
SMILES: CSc1ccc2c(c1)c1c(n2S(=O)(=O)c2cccc(Cl)c2)CCC(N(C)C)C1 (racemic)

More lines, now with the values behind:

SMILES: CN(C)C1CCc2c(c3ccccc3n2S(=O)(=O)c2ccccc2Br)C1 (racemic)
- Ki [1]: 2.85 nM

SMILES: CNC1CCc2c(c3ccccc3n2S(=O)(=O)c2cccc(C(F)(F)F)c2)C1 (racemic)
- Ki [1]: 17.1 nM

SMILES: CN(C)C1CCc2c(c3ccccc3n2S(=O)(=O)c2ccccc2Cl)C1 (racemic)
- Ki [1]: 9.15 nM

SMILES: COc1ccc2c(c1)c1c(n2S(=O)(=O)c2ccccc2F)CCC(N(C)C)C1 (racemic)
- Ki [1]: 3.63 nM

SMILES: CN(C)C1CCc2c(c3cc(Br)ccc3n2S(=O)(=O)c2cccc(C(F)(F)F)c2)C1 (racemic)
- Ki [1]: 5.5 nM

SMILES: COc1ccc(S(=O)(=O)n2c3c(c4cc(OC)ccc42)CC(N(C)C)CC3)cc1 (racemic)
- Ki [1]: 19.8 nM

SMILES: CN(C)C1CCc2c(c3cc(Br)ccc3n2S(=O)(=O)c2ccc(F)c(F)c2F)C1 (racemic)
- Ki [1]: 61.2 nM

SMILES: Cc1ccc(S(=O)(=O)n2c3c(c4cc(Cl)ccc42)CC(N(C)C)CC3)cc1 (racemic)
- Ki [1]: 18.1 nM

SMILES: COc1ccc2c(c1)c(CCN(C)C)c1n2S(=O)(=O)c2ccccc2-1
- Ki [19]: 96 nM

SMILES: COc1ccc2c(c1)c1c(n2S(=O)(=O)c2cccc(C(F)(F)F)c2)CCC(N)C1 (racemic)
- Ki [1]: 39.1 nM

SMILES: COc1ccc(S(=O)(=O)n2c3c(c4cc(SC)ccc42)CC(N(C)C)CC3)cc1 (racemic)
- Ki [1]: 6.89 nM

SMILES: CN(C)C1CCc2c(c3cc(Cl)ccc3n2S(=O)(=O)c2ccccc2)C1 (racemic)
- Ki [1]: 16.1 nM

SMILES: NC1Cc2cccc3c2c(cn3S(=O)(=O)c2ccccc2)C1 (configuration not stated)
- Ki [19]: 1.6 nM

SMILES: CN(C)C1CCc2c(c3ccccc3n2S(=O)(=O)c2ccccc2F)C1 (racemic)
- Ki [1]: 10.4 nM

SMILES: CNC1CCc2c(c3cc(OC)ccc3n2S(=O)(=O)c2cccc(C(F)(F)F)c2)C1 (racemic)
- Ki [1]: 13.1 nM

SMILES: COc1ccc(S(=O)(=O)n2c3c(c4cc(Br)ccc42)CC(N(C)C)CC3)cc1 (racemic)
- Ki [1]: 29 nM

SMILES: CC(C)c1ccc(S(=O)(=O)n2c3c(c4cc(Br)ccc42)CC(N(C)C)CC3)cc1 (racemic)
- Ki [1]: 7.5 nM

SMILES: CSc1ccc2c(c1)c1c(n2S(=O)(=O)c2ccccc2)CCC(N(C)C)C1 (racemic)
- Ki [1]: 4.57 nM

SMILES: CN(C)C1CCc2c(c3cc(Br)ccc3n2S(=O)(=O)c2cc(C(F)(F)F)ccc2Cl)C1 (racemic)
- Ki [1]: 70.6 nM

SMILES: CN(C)C1CCc2c(c3ccccc3n2S(=O)(=O)c2ccc(Br)cc2)C1 (racemic)
- Ki [1]: 15.5 nM

SMILES: Cc1ccc(S(=O)(=O)n2c3c(c4ccccc42)CC(N(C)C)CC3)cc1 (racemic)
- Ki [1]: 8.28 nM

SMILES: CN(C)C1CCc2c(c3ccccc3n2S(=O)(=O)c2ccccc2)C1 (racemic)
- Ki [1]: 8.82 nM

SMILES: NC1CCc2c(c3ccccc3n2S(=O)(=O)c2cccc(C(F)(F)F)c2)C1 (racemic)
- Ki [1]: 73.4 nM

SMILES: COc1ccc(S(=O)(=O)n2c3c(c4ccccc42)CC(N(C)C)CC3)cc1 (racemic)
- Ki [1]: 20.4 nM

SMILES: CN(C)C1CCc2c(c3cc(Br)ccc3n2S(=O)(=O)c2ccc(F)c(F)c2)C1 (racemic)
- Ki [1]: 29 nM
